# MPTP block: permeability transition pore inhibition; isolated mouse mitochondria, Ca2+ swelling absorbance, 30 min; inhibition, % at 10 µM; hit rate 1.4% among 360,000; AID 602449;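 active = inhibition of 50% or more, scaled per plate between neutral and stimulator controls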;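 note: 0% = DMSO wells given calcium and 100% = 1 mM EGTA wells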
# NR3A LBD binder: modulates the human NR3A ligand-binding domain. NR3A LBD differential scanning fluorimetry, Tm shift; 0% = protein alone, 100% = glycine-bound protein. Tm shift relative to glycine control, % at 25 µM. hit rate 2.5% among 340,000. AID 1259313;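 active = melting temperature shift of at least 10% of the positive control shift, at one fixed dose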
# UPR CHOP act: apoptotic UPR (CHOP) activation. CHO-CHOP luciferase reporter, luminescence; percent of tunicamycin response over DMSO baseline. activation, % at 10 µM. hit rate 0.34% among 330,000;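 active = at 10 µM dose, activation of 40% or more, normalized to positive control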;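 note: 100% = tunicamycin at 10 µg/mL and 0% = DMSO alone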
#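 Test system: CHO-CHOP cells, stable luciferase reporter of PERK-eIF2a-CHOP signalling | Quantity: 500 CHO-CHOP cells per well | Buffer or medium: F12 plus 10% serum | Compound dosing: 10 µM single point, 0.5% DMSO | Schedule: 6 h compound treatment, 37 °C | Signal: Luciferase luminescence | Control set: Tunicamycin high control, DMSO low control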
# CHOP inhibitor: inhibitors of CHOP induction in ER stress response; CHO-K1 CHOP-promoter luciferase, tunicamycin-induced, 15-18 h; inhibition, % at 10 µM; hit rate 3.8% among 220,000;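 active = compounds that reduced the stress-induced luciferase reporter signal by more than about 70% of percent inhibition, limit read from the data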;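 note: 0% = tunicamycin plus vehicle and 100% = wells without tunicamycin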
# aDG glyco act: alpha-DG glycosylation activation | Pro5-aDG cells, alpha-DG glycosylation AlphaScreen (IIH6); 0% Pro5, 100% B10-LARGE cell signal | activation, % at 10 µM | hit rate 0.22% among 360,000 | AID 624168;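 active = activation of at least 8% versus controls, or a plate z-score of at least 8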;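 note: Pro5 are CHO cells carrying HIG-tagged alpha-DG that lacks glycosylation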
# UPR XBP1 act: activators of adaptive arm of unfolded protein response (XBP1). AID 463104. hit rate 0.33% among 330,000. activation, % at 20 µM. CHO-XBP1 luciferase reporter, IRE1-XBP1 UPR activation, luminescence; percent of tunicamycin response, DMSO as zero;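 active = versus positive control, 20 µM dose yields 30% or more activation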;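 note: 100% = tunicamycin at 10 µg/mL and 0% = DMSO only wells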
#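 Material: CHO-XBP1 cells stably carrying IRE1-XBP1-driven luciferase reporter / Amount: 1000 cells per well / Compound: 20 µM, 1% DMSO / Times: 6 h treatment, 37 °C / Detection: luciferase luminescence / Measure: % activation of reporter signal versus tunicamycin and DMSO controls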
# An asterisk follows results filed as active; nt = not tested or not shown. An excerpt weighted towards active compounds, which were near 5.6% of everything screened.
SMILES,MPTP block,NR3A LBD binder,UPR CHOP act,CHOP inhibitor,aDG glyco act,UPR XBP1 act
Cc1cc(C)c(C)c(S(=O)(=O)N2CCC(C(=O)Nc3ccc(S(=O)(=O)N4CCOCC4)cc3)CC2)c1C,4.8,18.6*,3.8,nt,2.6,-3.8
CCN(CC)C(=O)CN(c1ccc2c(c1)OCO2)S(C)(=O)=O,1.3,-1.0,-3.4,1.0,-0.1,-4.2
COc1cccc(CN2CCC(n3nccc3NC(=O)C3CC3)CC2)c1,-1.9,2.8,1.4,nt,0.2,-5.7
CCOC(=O)c1c(O)c2ccccc2n(-c2ccccc2)c1=O,3.2,11.0*,-0.1,10.8,-0.3,-1.0
CCC(C)(C)NC(=O)C(c1cccn1C)N(C(=O)Cn1nnc2ccccc21)c1ccc(OC)cc1 (stereo not given),-2.5,10.7*,-1.4,-3.6,0.7,-1.3
CC(C)Cc1n[nH]c(=O)[nH]1,0.3,-1.9,0.3,83.2*,-0.3,-1.5
COc1ccc(S(=O)(=O)Nc2cccc3c2O[C@H](CN(C)S(=O)(=O)c2ccc(F)cc2)[C@H](C)CN([C@H](C)CO)C3=O)cc1,0.0,10.4*,0.8,nt,-0.1,-0.1
c1ccc(Nc2nc(-c3ccccc3)nc3ccccc23)cc1,0.8,11.2*,0.6,nt,0.0,0.3
COc1ccc(-c2csc(N(CCc3ccccc3)C(=O)COc3ccccc3)n2)cc1,-0.1,0.3,-2.2,31.6,0.3,1.1
CCc1c(C(=O)N/N=C/c2ccco2)nnn1-c1nonc1N,0.1,-7.2,3.5,nt,0.0,2.0
CCNC(=S)N(Cc1cc2cccc(C)c2[nH]c1=O)C1CCCC1,1.8,5.6,3.1,10.2,-0.2,1.1
O=[N+]([O-])c1ccc(NN=Cc2ccccc2)nc1,1.7,-3.9,nt,nt,-0.3,nt
Fc1ccc2c(c1)Sc1ccc(Cl)cc1CC2N1CCN(CCC2OCCO2)CC1 (stereo not given),0.8,-1.9,1.0,nt,0.5,-0.7
Fc1ccc2nc(Nc3ccccc3)sc2c1,4.6,19.4*,2.9,45.3,0.0,1.7
Cc1ccc([N+](=O)[O-])cc1NC(=S)NCCc1ccccc1,16.2,-3.5,-2.7,nt,2.3,-1.1
COc1ccc(N/N=C(\C#N)C(=N)SCc2ccccc2)cc1,4.5,29.0*,nt,5.1,-0.1,nt
CCOC(=O)N1CCC(N2C(=O)c3ccc(C(=O)Nc4cccc(OC)c4)cc3C2=O)CC1,-0.7,10.6*,0.0,nt,-0.3,1.1
Cc1cnc(NC(=O)CCCSc2nc3ccccc3s2)s1,2.0,2.0,0.8,76.5*,0.2,1.1
Cc1ccc(N(CC(=O)N2CCCCCC2)S(C)(=O)=O)cc1Cl,-0.2,0.5,0.7,nt,0.4,-2.1
Cc1ccccc1OCCCCCNCCO,-2.4,0.3,nt,31.1,0.0,nt
COc1cc(/C=N/NC(=O)c2ccc(COc3cc(C)ccc3C(C)C)cc2)cc(OC)c1O,8.2,20.7*,-0.9,3.1,1.5,-2.7
Cc1c2cnn(CC(=O)NCc3ccccn3)c(=O)c2c(C)n1Cc1ccccc1,-1.2,-0.3,1.1,nt,0.0,-3.2
Oc1ccccc1Nc1ncnc2c1oc1ccccc12,-8.0,0.8,5.2,50.3,-0.3,10.4
CC(C)c1ccc(S(=O)(=O)c2cc3cc(Br)ccc3oc2=O)cc1,38.9,2.3,1.9,88.6*,-0.2,-0.5
CC(C)(C)S(=O)(=O)N1Cc2cc(=O)n(Cc3ccccc3)c(CCO)c2[C@H]1CCO,-0.4,-0.2,nt,nt,0.5,nt
SMILES,MPTP block,NR3A LBD binder,UPR CHOP act,CHOP inhibitor,aDG glyco act,UPR XBP1 act
Clc1ccc(-c2onc3c2CCCC3)cc1,1.8,1.0,1.5,77.7*,0.1,-0.4
Cc1cc(C)cc(NC(=O)c2cccn2-c2ncc(C(F)(F)F)cc2Cl)c1,0.2,-12.3,0.9,73.8*,0.3,-0.4
CC(C)(C)C(=O)N1CCC2CC1c1cc(Cl)ccc12 (stereo not given),-1.8,-1.1,nt,nt,0.8,nt
O=C(Nc1cccc(S(=O)(=O)c2cccc(NC(=O)c3ccco3)c2)c1)c1ccco1,24.5,34.9*,-0.1,13.2,1.3,-2.4
COc1cccc(CNC(=O)[C@@H]2CCCN2C(=O)[C@@H]2CCCN2C(=O)c2cccc3ccccc23)c1,0.6,nt,nt,nt,0.0,nt
CCC(C)[C@H](N)C(=O)NC[C@H]1CC[C@H](C(=O)N[C@@H](Cc2ccccc2)C(=O)O)CC1 (stereo not given in full),-0.7,-2.2,-0.5,nt,0.2,4.8
Cc1ccc(N2C(=O)C(Cl)=C(NCCO)C2=O)c(C)c1,1.7,361.4*,1.3,44.6,-0.1,1.0
COc1ccc(Cl)cc1NC(=O)c1nc2nc(C)cc(C(F)F)n2n1,0.6,7.0,1.3,73.6*,-0.4,0.9
Cc1noc(C)c1CSc1nc2sc3c(c2c(=O)n1C)CCCC3,-0.9,1.7,2.1,76.0*,0.3,0.9
CCOC(=O)c1nc(S(C)(=O)=O)ncc1N1CCOCC1,-1.3,0.8,-0.3,-5.2,0.0,-2.5
Cc1cc(C)c(S(=O)(=O)Nc2ccc3c(c2)CCC3)c(C)c1,8.0,-8.6,4.7,84.5*,0.4,-0.3
CS(=O)(=O)c1ccc(C(=O)OCc2nnc(-c3ccc(Cl)cc3)o2)cc1[N+](=O)[O-],-0.7,0.9,2.4,79.2*,0.1,2.6
C[C@H](NC(=O)c1[nH]cnc1C(=O)Nc1cccc(Cl)c1)c1ccccc1,1.6,5.8,-0.8,nt,0.5,-2.4
Cn1c(SCCN2CCOCC2)nc2sc3c(c2c1=O)CCCC3,0.2,0.2,2.5,nt,0.2,-1.6
O=C1c2sc3nc4c(c(=O)n3c2C(=O)N1c1ccccc1)CCC4,-0.7,-1.0,-3.3,-76.7,0.5,-0.8
Cc1cccc(C(=O)CC(=O)c2cc(Cl)ccc2O)c1,40.7,-3.6,12.8,107.7*,0.2,5.2
COc1ccccc1NC(=O)CC1C(=O)NCCN1C(=O)Nc1ccc(Cl)c(Cl)c1 (stereo not given),-1.8,11.9*,1.2,42.4,-0.2,3.6
CN(c1ccc(OCC(=O)OCC(=O)NCc2ccco2)cc1)S(=O)(=O)c1ccc2ccccc2c1,-1.9,-3.7,-0.4,8.8,-0.3,0.4
CC(=O)Nc1ccc(C=NNc2ccc([N+](=O)[O-])cc2S(=O)(=O)Nc2ccccc2C(=O)O)cc1,2.9,29.0*,0.4,nt,-0.3,-1.1
